Results published in ChEMBL document CHEMBL1141719, “Naphthylphenstatins as tubulin ligands: synthesis and biological evaluation” (Bioorg Med Chem, 2008).
Values joined by “and” are separate entries in the source; they are usually repeats but may differ in a detail not shown here. Identical values can stand only once.

Assays:
[1] = test system: HT-29; test: Cytotoxicity against human HT-29 cells after 72 hrs by XTT assay; type: functional, cell-based
[2] = species on record: Bos taurus; test: Inhibition of calf brain tubulin polymerization at 30 uM relative to control
In short: (§1)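 Calf brain microtubule protein was purified by two cycles of temperature-dependent assembly/disassembly. Assay used 1.0 mg/mL MTP in 0.1 M MES, 1 mM EGTA, 1 mM MgCl2, 1 mM β-ME, 1.5 mM GTP, pH 6.7, with 4% DMSO. Ligand was preincubated 30 min at 20 °C, then 10 min on ice, and assembly started by shift from 4 °C to 37 °C. Turbidity was followed against a no-ligand control. Inhibition is percent of control, mean of at least three experiments.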

[3] = test system: HeLa; test: Cytotoxicity against human HeLa cells after 72 hrs by XTT assay; type: functional, cell-based
In short: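 HeLa (1.5 × 10³/well), HT-29 (3 × 10³/well) or A-549 (5 × 10³/well) cells seeded in 100 µL and allowed to attach for 24 h at 37 °C, 5% CO₂. Compounds at a range of concentrations for 72 h. Then XTT/PMS reagent added for 4 h, with absorbance read at 490 nm (reference 655 nm). IC50 is the concentration giving 50% inhibition of proliferation, mean of at least six experiments.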

[4] = test system: A549; test: Cytotoxicity against human A549 cells after 72 hrs by XTT assay; type: functional, cell-based
[5] = species on record: Bos taurus; test: Inhibition of calf brain tubulin polymerization at 20 uM relative to control; in short: as §1
[6] = Inhibition of calf brain tubulin polymerization relative to control; set-up: species or system Bos taurus; in short: as §1
[7] = species on record: Bos taurus; test: Inhibition of calf brain tubulin polymerization at 40 uM relative to control; in short: as §1

| inhibition [5] | Compound | IC50 ([1]; Homo sapiens, HT-29, 72 h) [µM] | IC50 ([3]; Homo sapiens, HeLa, 72 h) [µM] | IC50 ([4]; a549) | also measured |
| --- | --- | --- | --- | --- | --- |
| – | COc1cc(/C(=N/N)c2ccc3ccccc3c2)cc(OC)c1OC | 10 | – | – | inhibition [2]: 0% |
| – | COc1cc(/C(=N/NC(C)=O)c2ccc3ccccc3c2)cc(OC)c1OC | 10 | 10 | > 10 µM | IC50 ([3]; hela): > 10 µM; IC50 ([1]; ht-29): > 10 µM; IC50 ([4]; Homo sapiens, A549, 72 h): 10 µM; inhibition [2]: 35% |
| 0% | COc1ccc(/C(=N\OC(C)=O)c2ccc3ccccc3c2)c(OC)c1OC | 10 | 1.2 | > 10 µM | IC50 ([1]; ht-29): > 10 µM; IC50 ([4]; Homo sapiens, A549, 72 h): 10 µM |
| – | COc1cc(/C(=N/O)c2ccc3ccccc3c2)cc(OC)c1OC | 1.8 | 1.5 | > 10 µM | IC50 ([4]; Homo sapiens, A549, 72 h): 10 µM; inhibition [2]: 0% |
| 15% | COc1cc(/C(=N\OC(=O)OC(C)(C)C)c2ccc3ccccc3c2)cc(OC)c1OC | 10 | – | – | IC50 ([1]; ht-29): > 10 µM |
| 0% | COc1ccc(/C(=N\NC(C)=O)c2ccc3ccccc3c2)c(OC)c1OC | – | – | – | – |
| 0% | COc1cc(C(c2ccc3ccccc3c2)n2ccnc2)cc(OC)c1OC (stereo unspecified) | 10 | – | – | IC50 ([1]; ht-29): > 10 µM |
| 4% | CO/N=C(/c1cc(OC)c(OC)c(OC)c1)c1ccc2ccccc2c1 | 1 | – | – | – |
| 38% | COc1cc(/C(=N/OC(C)=O)c2ccc3ccccc3c2)cc(OC)c1OC | 1 | 0.001 | – | – |
| 10% and 5% | COc1cc(C(OC(C)=O)c2ccc3ccccc3c2)cc(OC)c1OC (stereo unspecified) | – | – | 1.2 µM and > 10 µM | IC50 ([3]; hela): 10 µM and 3.8 µM |
| 10% | COc1cc(/C(=N\OC(C)=O)c2ccc3ccccc3c2)cc(OC)c1OC | – | – | – | – |
| 0.25% and 4% | COc1ccc(C(=O)c2ccc3ccccc3c2)c(OC)c1OC | – | – | 1.7 µM and > 10 µM | IC50 ([3]; hela): 4 µM |
| 3% | COc1ccc(C(C)(O)c2ccc3ccccc3c2)c(OC)c1OC (stereo unspecified) | – | 1 | – | IC50 ([4]; Homo sapiens, A549, 72 h): 10 µM |
| – | COc1cc(C(O)c2ccc3ccccc3c2)cc(OC)c1OC (stereo unspecified) | – | – | – | inhibition [7]: 0% |
| 0% | COc1ccc(C(O)c2ccc3ccccc3c2)c(OC)c1OC (stereo unspecified) | – | 10 | > 10 µM | IC50 ([4]; Homo sapiens, A549, 72 h): 10 µM |
| 0% | COc1cc(/C(=N\NC(C)=O)c2ccc3ccccc3c2)cc(OC)c1OC | – | – | – | – |
| 26% | COc1ccc(C(OC(C)=O)c2ccc3ccccc3c2)c(OC)c1OC (stereo unspecified) | – | 2.7 | – | IC50 ([4]; Homo sapiens, A549, 72 h): 10 µM |
| – | COc1ccc(/C(=N\OC(=O)OC(C)(C)C)c2ccc3ccccc3c2)c(OC)c1OC | 10 | – | – | IC50 ([1]; ht-29): > 10 µM |
| – | COc1ccc(/C(=N/O)c2ccc3ccccc3c2)c(OC)c1OC | 1 | 0.4 | > 10 µM | IC50 ([4]; Homo sapiens, A549, 72 h): 10 µM; inhibition [2]: 0% |
| – | COc1cc(C(=O)c2ccc3ccccc3c2)cc(OC)c1OC | – | – | 0.043 µM | IC50 [6]: 1.1 µM |
| 0% | COc1ccc(/C(=N\N)c2ccc3ccccc3c2)c(OC)c1OC | – | – | – | – |
| – | COc1ccc(C(=O)c2cc(OC)c(OC)c(OC)c2)cc1O [PHENSTATIN] | – | – | – | IC50 [6]: 2.5 µM |
| – | CN/N=C(/c1cc(OC)c(OC)c(OC)c1)c1ccc2ccccc2c1 | – | – | – | inhibition [2]: 31% |

| Compound | inhibition [5] | IC50 ([1]; Homo sapiens, HT-29, 72 h) [µM] | IC50 ([3]; Homo sapiens, HeLa, 72 h) [µM] | IC50 ([4]; a549) | also measured |
| --- | --- | --- | --- | --- | --- |
| COc1ccc(/C=C\c2cc(OC)c(OC)c(OC)c2)cc1O [COMBRETASTATIN A4] | 100% | – | 2.7 | – | IC50 [6]: 3 µM |
